Calls of active or inactive are those of the source. The calls are words filed in the database; no cut-off is given here.
Legend:
U-87MG ATCC [1] = test: Antimigratory activity in human U87MG cells after 30 mins by boyden chamber assay; format: functional, cell-based
HCT-116 [2] = test: Induction of apoptosis in human HCT116 cells assessed as necrotic cells at 0.4 uM after 24 hrs by Annexin V-PE/7-AAD staining-based FACS analysis (reference value: 0.885%); format: functional
[3] = (§1) Inhibition of colony formation in human U87MG cells after 2 weeks by crystal violet staining-based assay; format: functional, cell-based, U-87MG ATCC; conditions: U-87 MG, 336 h
Method in brief: (§2)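 Seeding: 250 cells per well for HCT-116, 300 for U87MG, MDA-MB-231 and PC-3; incubated overnight, then exposed to a range of concentrations for 2 weeks. Fixed in 4% paraformaldehyde 30 min at room temperature, stained with 0.1% crystal violet. Colonies over 50 cells counted; colony formation rate calculated; IC50 by nonlinear regression.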

U-87MG ATCC [4] = test: as §1; format: functional, cell-based; method in brief: as §2
U-87 MG [5] = test: Induction of apoptosis in human U87MG cells assessed as necrotic cells at 0.3 uM after 24 hrs by Annexin V-PE/7-AAD staining-based FACS analysis (reference value: 1.06%); format: functional, U-87MG ATCC
[6] = Antiproliferative activity against human U87MG cells after 48 hrs by WST-1 assay; format: functional, cell-based, U-87MG ATCC; conditions: U-87 MG
Method in brief: (§3)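 Exponentially growing cells in DMEM/10% FBS seeded at 5 × 10^3 per well, left overnight, then exposed 48 h to compounds diluted from DMSO; WST-1 added for 2 h, absorbance at 450 nm (reference 620 nm); viability as ratio to DMSO controls; three independent experiments, triplicate points; IC50 by nonlinear regression (log inhibitor vs normalized response, variable slope).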

[7] = (§4) Inhibition of colony formation in human HCT116 cells after 2 weeks by crystal violet staining-based assay; format: functional, cell-based; conditions: HCT-116, 336 h; method in brief: as §2
HCT-116 [8] = test: as §4; format: functional, cell-based; method in brief: as §2
[9] = Cell cycle arrest in human HCT116 cells assessed as accumulation at G2/M phase at 0.4 uM after 24 hrs by propidium iodide staining-based flow cytometry (reference value: 14.6%); format: functional; conditions: HCT-116
Method in brief: (§5)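 Cells plated at 10^5 per well, left overnight, then exposed 24 h to compound or vehicle; stained 15 min at 37 °C with propidium iodide/Triton buffer; DNA content by flow cytometry, phase distribution fitted by Dean–Jett–Fox; HCT-116 at 0.3–0.5 μM, U87-MG at 0.3–3 μM; significance by unpaired Student's t test; one representative experiment.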

U-87 MG [10] = test: Induction of apoptosis in human U87MG cells assessed as early apoptotic cells at 0.3 uM after 24 hrs by Annexin V-PE/7-AAD staining-based FACS analysis (reference value: 0.691%); format: functional, U-87MG ATCC
HCT-116 [11] = test: Induction of apoptosis in human HCT116 cells assessed as viable cells at 0.4 uM after 24 hrs by Annexin V-PE/7-AAD staining-based FACS analysis (reference value: 93.2%); format: functional; conditions: HCT-116, 24 h, read-out: Activity
MDA-MB-231 [12] = test: Antiproliferative activity against human MDA-MB-231 cells after 48 hrs by WST-1 assay; format: functional, cell-based; conditions: MDA-MB-231, 48 h; method in brief: as §3
[13] = Antiproliferative activity against human HCT116 cells after 48 hrs by WST-1 assay; format: functional, cell-based; conditions: HCT-116, 48 h; method in brief: as §3
[14] = Cell cycle arrest in human U87MG cells at < 0.3 uM after 24 hrs by propidium iodide staining-based flow cytometry; format: functional; conditions: U-87MG ATCC; method in brief: as §5
U-87 MG [15] = test: Induction of apoptosis in human U87MG cells assessed as late apoptotic cells at 0.3 uM after 24 hrs by Annexin V-PE/7-AAD staining-based FACS analysis (reference value: 1.59%); format: functional, U-87MG ATCC
U-87 MG [16] = test: Induction of apoptosis in human U87MG cells assessed as viable cells at 0.3 uM after 24 hrs by Annexin V-PE/7-AAD staining-based FACS analysis (reference value: 96.7%); format: functional, U-87MG ATCC; conditions: read-out: Activity
U-87 MG [17] = test: Reduction of cell adherence in human U87MG cells at 0.5 uM after 30 mins by toluidine blue staining-based […]; format: functional, U-87MG ATCC; parameters: scale not given: the % may be the effect or the level left
Method in brief: (§6)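 U87-MG cells grown in 10% serum, trypsinised, diluted to 100 000 cells/mL in 10% serum medium, then treated 30 min with compound or DMSO. 20 000 cells per well allowed to attach 1 h. Fixed in 4% paraformaldehyde 30 min, stained with 0.1% toluidine blue in 4% PFA 30 min, washed, OD read at 620 nm for attached cells.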

HCT-116 [18] = test: Induction of apoptosis in human HCT116 cells assessed as late apoptotic cells at 0.4 uM after 24 hrs by Annexin V-PE/7-AAD staining-based FACS analysis (reference value: 1.22%); format: functional
U-87 MG [19] = test: Reduction of cell adherence in human U87MG cells after 30 mins by toluidine blue staining-based […]; format: functional; conditions: U-87MG ATCC; method in brief: as §6
[20] = Antimigratory activity in human U87MG cells at 0.4 uM […] by transwell membrane assay; format: functional, U-87MG ATCC
[21] = Antiinvasive activity in human U87MG cells after 24 hrs by matrigel assay; format: functional, U-87MG ATCC
Method in brief: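 U-87MG pre-exposed 24 h to compound or DMSO in 3% FBS, then 4 × 10^4 cells seeded in upper chamber of impedance-based CIM-16 plate (8 μm pore membrane) coated with Matrigel/collagen; lower chamber 10% FBS; cell index monitored at 37 °C, 5% CO2 for 12 h; slope (1/h) over set interval, DMSO slope set to 100; duplicate wells, repeated twice.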

MDA-MB-231 [22] = test: Inhibition of colony formation in human MDA-MB-231 cells after 2 weeks by crystal violet staining-based assay; format: functional, cell-based; method in brief: as §2
HCT-116 [23] = test: Induction of apoptosis in human HCT116 cells assessed as early apoptotic cells at 0.4 uM after 24 hrs by Annexin V-PE/7-AAD staining-based FACS analysis (reference value: 4.68%); format: functional
U-87MG ATCC [24] = test: Antiinvasive activity in human U87MG cells after 30 mins by boyden chamber assay; format: functional, cell-based
Focal adhesion kinase 1 = Focal adhesion kinase 1 (Homo sapiens, UniProt Q05397); test: Inhibition of FAK (unknown origin) using ULight-poly GT as substrate after 1.6 hrs by TR-FRET assay
[25] = Antiproliferative activity against human PC3 cells after 48 hrs by WST-1 assay; format: functional, cell-based; conditions: PC-3, 48 h; method in brief: as §3
HCT-116 [26] = test: Induction of apoptosis in human HCT116 cells at < 0.4 uM after 24 hrs by Annexin V-PE/7-AAD staining-based FACS analysis; format: functional, cell-based
[27] = Cell cycle arrest in human HCT116 cells assessed as accumulation at G0/G1 phase at 0.4 uM after 24 hrs by propidium iodide staining-based flow cytometry (reference value: 63.8%); format: functional; conditions: HCT-116; method in brief: as §5
PC-3 = test: (§7) Inhibition of colony formation in human PC3 cells after 2 weeks by crystal violet staining-based assay; format: functional, cell-based; method in brief: as §2
[28] = as §7; format: functional, cell-based; conditions: PC-3, 336 h; method in brief: as §2
[29] = Cell cycle arrest in human HCT116 cells assessed as accumulation at S phase at 0.4 uM after 24 hrs by propidium iodide staining-based flow cytometry (reference value: 17.7%); format: functional; conditions: HCT-116; method in brief: as §5
[30] = Cell cycle arrest in human HCT116 cells at < 0.4 uM after 24 hrs by propidium iodide staining-based flow cytometry; format: functional; conditions: HCT-116; method in brief: as §5

Sequence of Focal adhesion kinase 1 (Q05397 whole entry): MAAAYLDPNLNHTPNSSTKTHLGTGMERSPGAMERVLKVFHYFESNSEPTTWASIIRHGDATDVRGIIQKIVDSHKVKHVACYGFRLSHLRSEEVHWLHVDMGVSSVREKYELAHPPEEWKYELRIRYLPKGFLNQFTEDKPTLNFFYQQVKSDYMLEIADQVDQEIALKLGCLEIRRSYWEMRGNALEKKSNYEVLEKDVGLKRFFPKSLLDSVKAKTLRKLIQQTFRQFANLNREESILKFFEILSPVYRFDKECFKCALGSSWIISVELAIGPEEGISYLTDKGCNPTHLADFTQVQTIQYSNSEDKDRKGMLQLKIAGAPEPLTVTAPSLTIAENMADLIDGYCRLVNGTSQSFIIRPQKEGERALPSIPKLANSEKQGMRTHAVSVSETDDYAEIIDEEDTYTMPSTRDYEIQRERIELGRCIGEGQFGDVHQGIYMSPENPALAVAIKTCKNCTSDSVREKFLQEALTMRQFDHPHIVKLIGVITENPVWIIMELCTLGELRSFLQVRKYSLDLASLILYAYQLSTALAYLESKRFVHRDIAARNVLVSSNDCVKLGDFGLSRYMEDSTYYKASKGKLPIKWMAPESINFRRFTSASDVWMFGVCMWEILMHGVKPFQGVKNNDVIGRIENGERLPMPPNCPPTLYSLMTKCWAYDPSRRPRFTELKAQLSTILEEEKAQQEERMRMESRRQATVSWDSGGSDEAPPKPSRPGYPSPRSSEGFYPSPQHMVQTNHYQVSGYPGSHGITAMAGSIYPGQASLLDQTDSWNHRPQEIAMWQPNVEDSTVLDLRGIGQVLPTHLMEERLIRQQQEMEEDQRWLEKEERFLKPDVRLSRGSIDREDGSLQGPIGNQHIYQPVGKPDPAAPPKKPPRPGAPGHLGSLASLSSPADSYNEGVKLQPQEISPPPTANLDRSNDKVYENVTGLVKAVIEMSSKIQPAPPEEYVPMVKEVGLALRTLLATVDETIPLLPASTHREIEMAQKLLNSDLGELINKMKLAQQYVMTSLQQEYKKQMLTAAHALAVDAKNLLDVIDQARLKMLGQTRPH

With `CNC(=O)c1ccccc1Nc1nc(Nc2ccc(CN)cc2)nc2nccn12` the Activity (U-87MG ATCC [1]) was “Dose-dependent effect”, the Activity (HCT-116 [2]) was 3.03% and the IC50 [3] was 220 nM. For the same molecule, the inhibition (U-87MG ATCC [4]) was “Dose-dependent effect”, the Activity (U-87 MG [5]) was 1.26% and the IC50 [6] was 370 nM. For the same molecule, the IC50 [7] was 120 nM, the inhibition (HCT-116 [8]) was “Dose-dependent effect” and the Activity [9] was 61%. It also gave an Activity (U-87 MG [10]) of 1.37%, a viability at 0.4 µM (HCT-116 [11]) of 88.7% and an IC50 (MDA-MB-231 [12]) of 1080 nM. For the same molecule, the IC50 [13] was 310 nM, the Activity [14] was “Active” and the Activity (U-87 MG [15]) was 0.755%. The viability at 0.3 µM (U-87 MG [16]) was 96.6%, the Activity (U-87 MG [17]) was 50% and the Activity (HCT-116 [18]) was 4.06%. The Activity (U-87 MG [19]) was “Dose-dependent effect”, the Activity [20] was 66.4% and the Activity [21] was 50%. For the same molecule, the inhibition (MDA-MB-231 [22]) was “Dose-dependent effect”, the IC50 (MDA-MB-231 [22]; MDA-MB-231, 336 h) was 520 nM and the Activity (HCT-116 [23]) was 4.24%. For the same molecule, the Activity (U-87MG ATCC [24]) was “Dose-dependent effect”, the IC50 (Focal adhesion kinase 1) was 120 nM and the IC50 [25] was 1270 nM. For the same molecule, the Activity (HCT-116 [26]) was “inactive”, the Activity [27] was 24.4% and the inhibition (PC-3) was “Dose-dependent effect”. The IC50 [28] was 1400 nM, the Activity [29] was 12.8% and the Activity [30] was “Active”.
